Test results published in ChEMBL document CHEMBL4130535, “Aquilanols A and B, Macrocyclic Humulene-Type Sesquiterpenoids from the Agarwood of Aquilaria malaccensis” (2017).
Values after ≈ are worked out from the molar mass of the structure shown.

Columns and labels:
[1] = test system: Enterococcus faecalis; assay: Antibacterial activity against Enterococcus faecalis ATCC 19433 after 24 hrs; assay type: functional; settings: ATCC 19433, 24 h
Procedure, shortened: (§1)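 MIC determination, following a previously reported method, against the listed Gram-positive and Gram-negative ATCC strains.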

[2] = test system: Trichophyton mentagrophytes; assay: Antifungal activity against Trichophyton mentagrophytes IFM 40996 after 48 to 72 hrs; assay type: functional
Procedure, shortened: (§2)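 MIC determination, following a previously reported method, against the listed fungal strains, with amphotericin B as the positive control.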

[3] = test system: Trichophyton rubrum; assay: Antifungal activity against Trichophyton rubrum NBRC 9185 after 48 to 72 hrs; assay type: functional; procedure, shortened: as §2
[4] = test system: Escherichia coli; assay: Antibacterial activity against Escherichia coli ATCC 25922 after 24 hrs; assay type: functional; settings: ATCC 25922, 24 h; procedure, shortened: as §1
[5] = test system: Klebsiella pneumoniae; assay: Antibacterial activity against Klebsiella pneumoniae ATCC 10031 after 24 hrs; assay type: functional; settings: ATCC 10031, 24 h; procedure, shortened: as §1
[6] = test system: Staphylococcus aureus; assay: Antibacterial activity against Staphylococcus aureus ATCC 25923 after 24 hrs; assay type: functional; settings: ATCC 25923, 24 h; procedure, shortened: as §1
[7] = test system: Enterococcus faecium; assay: Antibacterial activity against Enterococcus faecium ATCC 19434 after 24 hrs; assay type: functional; settings: ATCC 19434, 24 h; procedure, shortened: as §1
[8] = test system: Candida albicans; assay: Antifungal activity against Candida albicans ATCC 10231 after 48 to 72 hrs; assay type: functional; procedure, shortened: as §2
[9] = test system: Aspergillus fumigatus; assay: Antifungal activity against Aspergillus fumigatus HIC 6094 after 48 to 72 hrs; assay type: functional; procedure, shortened: as §2
[10] = test system: Salmonella typhimurium; assay: Antibacterial activity against Salmonella enterica ATCC 14028 after 24 hrs; assay type: functional, Salmonella enterica subsp. enterica serovar Typhimurium; settings: ATCC 14028, 24 h; procedure, shortened: as §1

SMILES | MIC [1] [µM] | MIC [2] [µM] | MIC [3] [µM] | MIC [4] [µM] | MIC [5] [µM] | MIC [6] [µM] | MIC [7] [µM] | MIC [8] [µM] | MIC [9] [µM] | MIC [10] [µM]
COC(=O)[C@@]1(C)[C@]2(C)CC(=O)[C@@]1(O)CC1=C2C(=O)C[C@@H]1C | 430 to 580 (≈ 126 to 170 µg/mL) | 430 to 580 (≈ 126 to 170 µg/mL) | 430 to 580 (≈ 126 to 170 µg/mL) | 430 to 580 (≈ 126 to 170 µg/mL) | 430 to 580 (≈ 126 to 170 µg/mL) | 430 to 580 (≈ 126 to 170 µg/mL) | 430 to 580 (≈ 126 to 170 µg/mL) | 430 to 580 (≈ 126 to 170 µg/mL) | 430 to 580 (≈ 126 to 170 µg/mL) | 430 to 580 (≈ 126 to 170 µg/mL)
C=C1C2C[C@H]3[C@@H](C)CC[C@@]3(C(C)=CC2=O)[C@@H]1O | 430 to 580 (≈ 99.9 to 135 µg/mL) | 430 to 580 (≈ 99.9 to 135 µg/mL) | 430 to 580 (≈ 99.9 to 135 µg/mL) | 430 to 580 (≈ 99.9 to 135 µg/mL) | 430 to 580 (≈ 99.9 to 135 µg/mL) | 430 to 580 (≈ 99.9 to 135 µg/mL) | 430 to 580 (≈ 99.9 to 135 µg/mL) | 430 to 580 (≈ 99.9 to 135 µg/mL) | 430 to 580 (≈ 99.9 to 135 µg/mL) | 430 to 580 (≈ 99.9 to 135 µg/mL)
COC(=O)[C@H]1C[C@]23CC[C@H](C)[C@@H]2C[C@@]1(O)C(=O)C=C3C | 430 to 580 (≈ 120 to 161 µg/mL) | 430 to 580 (≈ 120 to 161 µg/mL) | 430 to 580 (≈ 120 to 161 µg/mL) | 430 to 580 (≈ 120 to 161 µg/mL) | 430 to 580 (≈ 120 to 161 µg/mL) | 430 to 580 (≈ 120 to 161 µg/mL) | 430 to 580 (≈ 120 to 161 µg/mL) | 430 to 580 (≈ 120 to 161 µg/mL) | 430 to 580 (≈ 120 to 161 µg/mL) | 430 to 580 (≈ 120 to 161 µg/mL)
C[C@H]1CC=C2[C@H]1C[C@]1(O)C(=O)C[C@@]2(C)[C@]1(C)CO | 430 to 580 (≈ 108 to 145 µg/mL) | 430 to 580 (≈ 108 to 145 µg/mL) | 430 to 580 (≈ 108 to 145 µg/mL) | 430 to 580 (≈ 108 to 145 µg/mL) | 430 to 580 (≈ 108 to 145 µg/mL) | 430 to 580 (≈ 108 to 145 µg/mL) | 430 to 580 (≈ 108 to 145 µg/mL) | 430 to 580 (≈ 108 to 145 µg/mL) | 430 to 580 (≈ 108 to 145 µg/mL) | 430 to 580 (≈ 108 to 145 µg/mL)
CC1(C)C/C=C2/CCC(O)C(C)(CC3OC31)OC2 (racemic) | 430 to 580 (≈ 109 to 146 µg/mL) | 430 to 580 (≈ 109 to 146 µg/mL) | 430 to 580 (≈ 109 to 146 µg/mL) | 430 to 580 (≈ 109 to 146 µg/mL) | 430 to 580 (≈ 109 to 146 µg/mL) | 430 to 580 (≈ 109 to 146 µg/mL) | 430 to 580 (≈ 109 to 146 µg/mL) | 430 to 580 (≈ 109 to 146 µg/mL) | 430 to 580 (≈ 109 to 146 µg/mL) | 430 to 580 (≈ 109 to 146 µg/mL)
C=C1[C@@H](O)[C@]23CC[C@H](C)[C@@H]2C[C@@]1(O)C(=O)C=C3C | 430 to 580 (≈ 107 to 144 µg/mL) | 430 to 580 (≈ 107 to 144 µg/mL) | 430 to 580 (≈ 107 to 144 µg/mL) | 430 to 580 (≈ 107 to 144 µg/mL) | 430 to 580 (≈ 107 to 144 µg/mL) | 430 to 580 (≈ 107 to 144 µg/mL) | 430 to 580 (≈ 107 to 144 µg/mL) | 430 to 580 (≈ 107 to 144 µg/mL) | 430 to 580 (≈ 107 to 144 µg/mL) | 430 to 580 (≈ 107 to 144 µg/mL)

Next, values leading:

MIC [1] [µM] | MIC [2] [µM] | MIC [3] [µM] | MIC [4] [µM] | MIC [5] [µM] | MIC [6] [µM] | MIC [7] [µM] | MIC [8] [µM] | MIC [9] [µM] | MIC [10] [µM] | SMILES
430 to 580 (≈ 94.8 to 128 µg/mL) | 430 to 580 (≈ 94.8 to 128 µg/mL) | 430 to 580 (≈ 94.8 to 128 µg/mL) | 430 to 580 (≈ 94.8 to 128 µg/mL) | 430 to 580 (≈ 94.8 to 128 µg/mL) | 430 to 580 (≈ 94.8 to 128 µg/mL) | 430 to 580 (≈ 94.8 to 128 µg/mL) | 430 to 580 (≈ 94.8 to 128 µg/mL) | 430 to 580 (≈ 94.8 to 128 µg/mL) | 430 to 580 (≈ 94.8 to 128 µg/mL) | C/C1=C/CC/C(CO)=C/CC(C)(C)/C=C/C1
430 to 580 (≈ 107 to 144 µg/mL) | 430 to 580 (≈ 107 to 144 µg/mL) | 430 to 580 (≈ 107 to 144 µg/mL) | 430 to 580 (≈ 107 to 144 µg/mL) | 430 to 580 (≈ 107 to 144 µg/mL) | 430 to 580 (≈ 107 to 144 µg/mL) | 430 to 580 (≈ 107 to 144 µg/mL) | 430 to 580 (≈ 107 to 144 µg/mL) | 430 to 580 (≈ 107 to 144 µg/mL) | 430 to 580 (≈ 107 to 144 µg/mL) | C[C@H]1CC=C2[C@H]1C[C@]1(O)C(=O)C[C@@]2(C)[C@]1(C)C=O
430 to 580 (≈ 102 to 137 µg/mL) | 430 to 580 (≈ 102 to 137 µg/mL) | 430 to 580 (≈ 102 to 137 µg/mL) | 430 to 580 (≈ 102 to 137 µg/mL) | 430 to 580 (≈ 102 to 137 µg/mL) | 430 to 580 (≈ 102 to 137 µg/mL) | 430 to 580 (≈ 102 to 137 µg/mL) | 430 to 580 (≈ 102 to 137 µg/mL) | 430 to 580 (≈ 102 to 137 µg/mL) | 430 to 580 (≈ 102 to 137 µg/mL) | CC1(C)/C=C/C[C@@]2(C)OC/C(=C\C1)CC[C@@H]2O
